Tested on: NET formation in human peripheral blood neutrophils
Test: MPO-ANCA-IC-induced NET formation in primed human peripheral blood neutrophils
Format: cell-based
Settings: for MPO-ANCA-IC-induced NET formation: avacopan 0.1 and 1 µM
Method in brief: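 Neutrophils isolated with Polymorphprep from the blood of healthy volunteers (n = 3). Cells were pretreated 15 min with an NE inhibitor (0, 50, 500 µM) or a C5aR inhibitor (0, 0.1, 1 µM), then primed with 5 ng/ml TNF-α or 100 ng/ml C5a for 15 min at 37 °C. They were seeded on MPO-ANCA-IC-coated chambers at 5 × 10^5/well for 3–4 h at 37 °C, then PFA-fixed and stained for CD15, Cit-H3 and DAPI. DAPI-positive DNA area per neutrophil was taken from three random images per well.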

Structure (SMILES) | MPO-ANCA-IC-induced NET formation (C5a-primed neutrophils) | MPO-ANCA-IC-induced NET formation (TNF-α-primed neutrophils) | DAPI-positive DNA area per neutrophil (TNF-α + MPO-ANCA-IC, sivelestat 0, 50, and 500 µM) | Neutrophil swelling (fold change) (TNF-α + MPO-ANCA-IC, sivelestat 500 µM)
Cc1ccc(NC(=O)[C@H]2CCCN(C(=O)c3c(C)cccc3F)[C@H]2c2ccc(NC3CCCC3)cc2)cc1C(F)(F)F [Avacopan, avacopan] | suppressed | but not in TNF-α-primed neutrophils |  | 
CC(C)(C)C(=O)Oc1ccc(S(=O)(=O)Nc2ccccc2C(=O)NCC(=O)O)cc1 [Sivelestat] |  |  | reduced by sivelestat dose-dependently and significantly | significantly suppressed

Reference: PMC11341692 (Nature Communications, 2024)
